Screens (PubChem BioAssay)
ABHD4 inh: inhibits mouse alpha/beta hydrolase domain 4 | Q8VD66 | inhibition, % at 8.92 µM | purified mABHD4, FP-Rh probe fluorescence polarization | 0.54% of 370,000 active | AID 720543;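 active = inhibition exceeding the mean over every tested compound plus 3 SD, cut at about 30% in these data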
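Assay system: wild-type mouse ABHD4 protein; compound: single nominal dose of 8.92 µM, 0.89% DMSO final; schedule: 45 min + 60 min at 25 °C; measured by: FP readout, ex 525 nm / em 598 nm; evaluation: % inhibition of FP-Rh probe binding versus controls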
PRMT1 inh: PRMT1 (human) inhibition, primary screen; inhibition, % at 2.79 µM; 1.3% of 370,000 active; Q99873; recombinant PRMT1, activity-based probe fluorescence polarization;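 active = inhibition above about 21% made by adding two undisclosed values, limit read from the data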
TCR CD3 inh: blocks the human TCR-CD3 interaction; TAMRA-labeled TCR probe fluorescence, biochemical; inhibition, % at 9.4 µM; 0.37% of 360,000 active; AID 651800; in the data active = inhibition above about 19%;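 note: recombinant mutant TCR 2C K166C tagged with TAMRA read by polarization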
rCAG binder: binds r(CAG) RNA repeats; r(CAG) RNA repeat, TO-PRO-1 dye displacement fluorescence; inhibition, % at 3 µM; 1.3% of 370,000 active; AID 651821;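 active = inhibition above the plate cutoff, the mean of all test compounds on that plate plus 3 SD, cut at about 35% in these data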;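 note: higher means more dye released from RNA so lower well fluorescence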
SIAE inh: blocks human sialic acid acetylesterase | SIAE FP-Rh probe binding, fluorescence polarization | 0.69% of 370,000 active | inhibition, % at 9.66 µM;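 active = inhibition above a cutoff: mean of compounds within the control limits plus 3 SD of those, cut at about 17% in these data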
Target sequence (Q9HAT2 whole entry, looked up): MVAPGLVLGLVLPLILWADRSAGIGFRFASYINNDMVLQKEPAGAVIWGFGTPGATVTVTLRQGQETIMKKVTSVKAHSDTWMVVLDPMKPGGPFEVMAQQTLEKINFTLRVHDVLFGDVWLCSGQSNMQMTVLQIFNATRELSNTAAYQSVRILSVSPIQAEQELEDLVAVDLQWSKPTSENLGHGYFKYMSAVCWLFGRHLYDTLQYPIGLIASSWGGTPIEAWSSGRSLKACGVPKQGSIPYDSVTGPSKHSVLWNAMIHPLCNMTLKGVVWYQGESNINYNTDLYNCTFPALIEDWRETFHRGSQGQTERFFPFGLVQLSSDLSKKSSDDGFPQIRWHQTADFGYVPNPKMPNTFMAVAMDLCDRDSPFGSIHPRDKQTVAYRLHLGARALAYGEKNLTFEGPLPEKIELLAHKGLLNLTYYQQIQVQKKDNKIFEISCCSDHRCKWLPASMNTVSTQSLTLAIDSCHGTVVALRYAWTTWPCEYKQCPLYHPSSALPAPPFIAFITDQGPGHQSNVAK
mABHD4 conf: confirmation of mouse ABHD4 inhibitors. inhibition, % at 8.92 µM. shares compounds with ABHD4 inh. 55% of 1,800 active. purified mABHD4, FP-Rh probe fluorescence polarization. AID 720658;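 active = mean inhibition across replicates above the hit cutoff set in the primary screen, cut at about 30% in these data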
A number is an active result; i = inactive; nt = no result shown. Rows were chosen to be rich in hits. Some 3.3% of all compounds tested hit in one or more screens of this group.

SMILES	ABHD4 inh	PRMT1 inh	TCR CD3 inh	rCAG binder	SIAE inh	mABHD4 conf
NC(N)=N/N=C(\N=Nc1ccccc1)c1ccc(Cl)cc1	44	i	i	i	i	55
COC(=O)[C@]12C[C@H](CC(=O)NCc3cccs3)C(=O)N(Cc3ccco3)C1=C[C@H](C(C)(C)C)O[C@@H]2C	i	i	nt	i	i	nt
CCN(CC)c1ccc(N=Cc2c(C)[nH]c3ccccc23)cc1	36	i	i	i	i	30
Oc1ccc(/C=C/c2cc(O)cc(O)c2)cc1	i	i	i	i	i	nt
Clc1ccccc1C1Nc2cccc3cccc(c23)N1	48	i	i	i	i	36
COc1ccc(CN2CCC(N3CC(C)OC(C)C3)CC2)c(OC)c1OC (stereo unspecified)	32	i	i	i	i	i
CCOC(=O)CN1C(=O)CSc2ccc(S(=O)(=O)N3CCCC3)cc21	35	i	i	i	i	i
CNCc1ccccc1Sc1cc(O)ccc1O	50	58	i	i	i	63
CCCCCC(=O)NC1CCCCN(Cc2ccc(Cl)cc2)C1=O (stereo unspecified)	i	i	nt	i	i	nt
O=C(/C=C/c1ccc(O)c(O)c1)c1ccccc1O	36.5	i	i	i	i	i
CN(C)c1cc2c(c(N(C)C)c1)C(=O)c1ccccc1C2=O	41	i	i	i	i	33
Cc1nc2cc3ccccc3cc2s1	i	i	i	i	i	nt
C=CCN(CC#CC1=CCCCC1)CC1CC1	i	i	nt	i	i	nt
CC(=O)C1=CCC(c2ccc(C(C)C)cc2)N(S(=O)(=O)c2ccc(C)cc2)C1 (stereo unspecified)	i	i	i	i	i	nt
CCOC(=O)[C@]12CCCC=C1N(CCCOC)C(=O)[C@@H]2CC(=O)NCc1cccc(C(F)(F)F)c1	i	i	nt	i	i	nt
C[C@@H]1COc2cc(Br)ccc2S(=O)(=O)N1Cc1cn(CC2CCCCC2)nn1	i	i	nt	i	i	nt
CN[C@H]1C[C@H]2c3cc(-c4ccc5c(c4)OCO5)ccc3CCN2C[C@H]1[C@H](C)O	i	i	nt	i	i	nt
C[C@H]1[C@@H](OC(=O)N2CCN(c3ccccc3)CC2)CC[C@@]23CCCN2C(=O)CCC[C@@H]13	i	i	nt	nt	i	nt
O=S(=O)(Nc1cccc(CO)c1)c1cccs1	i	i	i	i	i	nt
CCC(NC(=O)c1ccccc1NC(=O)c1ccc(C)cc1)C(=O)O (stereo unspecified)	i	i	i	i	i	nt
Cc1ccc(C2C3=C(CC(C)(C)CC3=O)N=C3c4ccccc4C(=O)C32)cc1 (stereo unspecified)	59	i	i	i	i	86
O=c1c2ccccc2nnn1CSc1nc2ccccc2[nH]1	i	i	i	i	i	nt
Oc1csc(Cc2nc(-c3ccc(-c4ccccc4)cc3)cs2)n1	33	i	i	i	i	i
CCCNc1c(F)c(F)c2c(C)c3ccccc3nc2c1F	50.8	i	i	i	i	44.5
CCC(C(=O)OCc1csc(CC(=O)Nc2ccccc2C)n1)c1ccccc1 (stereo unspecified)	29.5	i	i	i	i	i
SMILES	ABHD4 inh	PRMT1 inh	TCR CD3 inh	rCAG binder	SIAE inh	mABHD4 conf
Oc1ccc(NC(=S)Nc2ccc(O)cc2)cc1	49	i	i	i	i	i
N#C/C(=C\c1ccc(O)c(O)c1)C(=O)NCCCc1ccccc1	33.7	i	i	i	i	52.3
C[C@H]1[C@@H](NC(=O)c2ccc(C(C)(C)C)cc2)CC[C@@]23CCCN2C(=O)CCC[C@@H]13	i	i	nt	nt	i	nt
COc1ccc(-c2cc(C)no2)cc1S(=O)(=O)N1CCCN(Cc2ccccc2Cl)C1	i	i	i	i	i	nt
Cc1cc(=O)oc2c(O)c(O)ccc12	30	i	i	i	i	i
Cc1cc(O)ccc1N/C=C/c1onc(C)c1[N+](=O)[O-]	56	33	i	i	i	i
Cc1nn(-c2ccccc2)c2sc(C(=O)NC3CCCC3)cc12	i	i	nt	i	i	nt
CC1(C)Cc2c(sc3nc(SCC(=O)O)nc(N)c23)CO1	i	i	i	i	i	nt
Oc1c(N=Nc2ccccn2)ccc2ccccc12	34.9	i	i	i	i	i
CC(C)(C)OC(=O)N1CCC(c2ccc[nH]2)(c2c[nH]c3ccccc23)CC1	i	i	nt	i	i	nt
COc1ccc(Cn2ccc3ccc(-c4ccc5ccn(Cc6ccc(F)cc6)c5c4)cc32)cc1	i	i	nt	i	i	nt
N#Cc1c(N)nc2c3c(sc(=N)c2c1N)NC(=O)CC3c1c(F)cccc1Cl (stereo unspecified)	35	i	i	i	i	i
COc1cccc(CNc2cccc3cccnc23)c1O	34	i	i	i	i	i
CCCCNc1c(-c2cccc(-c3ccc(OC)cc3)c2)nc2ccc(C)cn12	30	i	i	i	i	35
Cc1cc(NCCCCCCCNc2cc(C)nc3cc([N+](=O)[O-])ccc23)c2ccc([N+](=O)[O-])cc2n1	32	i	i	i	i	40
O=C(O)c1cccc(NS(=O)(=O)c2ccc3c(c2)C(=O)c2ccccc2C3=O)c1	45	i	i	i	i	37
O=S1(=O)c2ccc(Br)cc2OC[C@@H](Cc2ccccc2)N1Cc1cn(Cc2ccc(C(F)(F)F)cc2)nn1	i	i	nt	i	i	nt
COc1ccc(C#CCN(Cc2ccc(OC)cc2OC)C(N)=NC(=O)CCc2ccccc2)cc1	i	i	nt	i	i	nt
CCCn1c(O)c(C=Nc2ccccc2)sc1=S	i	i	i	i	i	nt
CC(=O)Nc1ccc(C(=O)Nc2ccc(S(=O)(=O)N3CCOCC3)cc2)cc1	i	i	i	i	i	nt
CC(=O)C1=C(C)NC2=C(C(=O)c3ccccc32)C1c1ccccc1 (stereo unspecified)	41	i	i	i	i	83
CC1Oc2ccccc2C=C1/C=N/Nc1ccc(C(=O)O)cc1 (stereo unspecified)	32	i	i	i	i	31
CC(C)c1ccc(NC(=O)C2CCCCC2C(=O)O)cc1 (stereo unspecified)	i	i	i	i	i	nt
Cc1ccc(/C=N\NC(=O)CN2CCN(S(=O)(=O)c3ccc(Br)cc3)CC2)s1	i	i	nt	i	i	nt
Cc1ccccc1C(=O)OCC(=O)N(C)c1c(N)n(Cc2ccccc2)c(=O)[nH]c1=O	i	i	i	i	i	nt
CCOc1ccc2nc(/N=C/c3nc(-c4ccc(Br)cc4)oc3O)sc2c1	i	i	i	i	i	nt
CC1(C(=O)NS(=O)(=O)c2ccccc2)CCN1C(=O)Cc1cccc2ccccc12 (stereo unspecified)	i	i	i	i	i	nt
CCC[C@H]1[C@@H](OC(=O)NCc2ccc(Cl)c(Cl)c2)CC[C@@]23CCCN2C(=O)CCC[C@@H]13	i	i	nt	nt	i	nt
COc1cccc2c(=O)c3cccc(N)c3[nH]c12	58.1	i	i	i	i	65.6
C=CCN1C(=O)[C@@H](CC(=O)N2CCOCC2)[C@]2(C(=O)OCC)CCCCC/C=C/12	i	i	nt	i	i	nt
